From PubChem
Many of the other results were omitted from the sample, so hits are more common in it than they were.
BAP1 block: inhibitors of BAP1 deubiquitinase, primary screen, biochemical, Ub-AMC fluorescence, kinetic; recombinant BAP1, Ub-AMC hydrolysis fluorescence kinetic; active compounds read low; calls only at 20 µM; 72,000 tested, 0.48% active; AID 436, 2006;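 active = activity remaining at or below 50% of control, provided the compound also passes the data quality filters; inactive = the rest, including low values that fail the filters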
AP complement: alternative complement pathway inhibitors, primary screen, biochemical, ELISA, human serum, orthogonally pooled compounds | LPS-coated ELISA, C3 deposition; tested in compound mixtures | inhibition, % at 5 µM | 62,000 tested, 0.08% active;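 active = inhibition above 30% in each of the two pooled mixtures holding the compound, so the lower value exceeds 30%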
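Test system – human serum alternative complement pathway, C3 deposition on LPS-coated wells · Buffer or medium – diluted human serum in Mg2+-EGTA GVB++ · Compound dosing – 5 µM each compound, pools of ten, 50 µM per pool · Schedule – 1 h serum-compound exposure at 37 °C · Measured by – Anti-C3 ELISA, OD 450 nm · Read-out basis – percent inhibition of C3 deposition onto LPS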
Ecoli WT expand: growth inhibitors of wild-type E. coli, primary screen, strain BW25113, expanded library, OD600. OD600 absorbance. growth inhibition, % at 100 µM. 98,000 tested, 0.15% active. AID 710, 2007;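 active = growth inhibition above about 50% at one test dose, limit read from the data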;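 also: growth measured after 20 h incubation at 37 °C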
tolC growth inh: growth inhibitors of E. coli tolC mutant, primary screen, strain BW25113 ΔtolC::kan, 384-well; OD615; growth inhibition, % at 10 µM (by protocol); 65,000 tested, 2.2% active; AID 573, 2007;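 active = growth inhibition at or above a cutoff equal to the mean over every tested compound plus 3 SD, cut at about 60% in these data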;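 also: growth measured after 20 h incubation at 37 °C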
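Test system: E. coli BW25113 ΔtolC::kan bacteria; incubation: 37 °C, 20 h exposure; medium: LB broth supplemented with 50 µg/mL kanamycin; read-out basis: percent growth inhibition; signal: A615 absorbance measurement; compound: 10 µM final, single dose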
MMP13 inh: human MMP13 inhibitors, primary screen, biochemical, FRET peptide cleavage; MMP-13 fTHP FRET cleavage, Mca fluorescence; Collagenase 3 (Homo sapiens), P45452; 65,000 tested, 0.07% active; AID 570, 2006; inhibition, % at 4 µM;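 active = inhibition above the mean of compound-free control plate wells plus 3 SD, cut at about 14% in these data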
Ec RNAP inh: E. coli RNAP inhibitors, biochemical. DNA-directed RNA polymerase subunit beta (Escherichia coli (strain K12)), P0A8V2. E. coli RNA polymerase, fluorescence transcription assay. inhibition, %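 (tested at 10 µM)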. 62,000 tested, 0.2% active. AID 559, 2006; in the data active = inhibition above about 20%
Target sequence (P0A8V2 whole entry, looked up): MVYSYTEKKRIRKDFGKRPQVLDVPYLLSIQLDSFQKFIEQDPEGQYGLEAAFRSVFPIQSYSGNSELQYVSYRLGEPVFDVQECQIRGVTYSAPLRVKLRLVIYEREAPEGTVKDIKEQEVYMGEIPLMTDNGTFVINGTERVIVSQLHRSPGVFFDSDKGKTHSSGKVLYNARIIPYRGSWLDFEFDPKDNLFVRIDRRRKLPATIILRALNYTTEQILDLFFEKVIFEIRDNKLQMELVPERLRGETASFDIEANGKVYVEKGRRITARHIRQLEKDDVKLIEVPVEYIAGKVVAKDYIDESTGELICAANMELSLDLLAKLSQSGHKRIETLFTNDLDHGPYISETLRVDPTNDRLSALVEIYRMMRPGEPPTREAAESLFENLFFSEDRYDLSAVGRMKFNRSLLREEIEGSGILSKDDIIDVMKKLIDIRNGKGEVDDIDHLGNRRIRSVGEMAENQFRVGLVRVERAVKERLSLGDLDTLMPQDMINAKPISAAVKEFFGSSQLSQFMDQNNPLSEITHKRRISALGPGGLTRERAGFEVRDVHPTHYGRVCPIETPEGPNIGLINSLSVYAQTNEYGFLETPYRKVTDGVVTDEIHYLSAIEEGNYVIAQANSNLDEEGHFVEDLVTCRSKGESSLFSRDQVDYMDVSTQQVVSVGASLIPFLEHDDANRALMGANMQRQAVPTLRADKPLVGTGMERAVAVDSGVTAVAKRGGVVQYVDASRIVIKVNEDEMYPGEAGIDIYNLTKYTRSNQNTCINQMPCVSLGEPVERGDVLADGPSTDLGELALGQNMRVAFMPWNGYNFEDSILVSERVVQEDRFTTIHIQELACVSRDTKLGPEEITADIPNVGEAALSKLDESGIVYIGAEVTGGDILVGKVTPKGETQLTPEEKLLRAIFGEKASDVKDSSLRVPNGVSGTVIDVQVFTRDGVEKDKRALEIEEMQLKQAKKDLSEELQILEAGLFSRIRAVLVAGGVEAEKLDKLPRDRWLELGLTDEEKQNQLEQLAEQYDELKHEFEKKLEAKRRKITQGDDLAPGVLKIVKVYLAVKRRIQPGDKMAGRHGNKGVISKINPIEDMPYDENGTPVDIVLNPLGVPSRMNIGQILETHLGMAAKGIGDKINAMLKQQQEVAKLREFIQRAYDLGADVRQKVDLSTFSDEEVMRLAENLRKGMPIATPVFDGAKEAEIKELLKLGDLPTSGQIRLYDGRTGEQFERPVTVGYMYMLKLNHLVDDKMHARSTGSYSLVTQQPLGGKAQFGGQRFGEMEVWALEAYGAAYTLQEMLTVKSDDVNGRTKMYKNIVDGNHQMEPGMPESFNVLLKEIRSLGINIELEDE
Hits are given with their value; n = inactive; x = not tested or not shown; + = active, no number.

SMILES	BAP1 block	AP complement	Ecoli WT expand	tolC growth inh	MMP13 inh	Ec RNAP inh
Oc1ccc(Br)cc1C=Nc1nc(-c2cccc3ccccc23)cs1	n	x	x	x	x	x
Nc1nc(-c2ccco2)c(-c2ccco2)s1	n	n	n	n	n	n
COc1ccc(NS(=O)(=O)c2cc(C(=O)Nc3ccc(Br)cc3)ccc2Br)cc1	n	x	x	x	x	x
O=C(Nc1nnc(-c2ccc(Cl)cc2)o1)NC1CCCCC1	x	x	n	x	x	x
CS(=O)(=O)N1CCN(c2ccccc2NC(=O)Cc2ccccc2)CC1	n	n	n	n	n	n
CC(C)n1c2ccccc2c2nc3ccccc3nc21	n	n	n	100	n	n
C=CCN1C(=O)CSC1=Nc1ccc(O)cc1	x	x	n	x	x	x
S=c1[nH]c2cc(Cl)ccc2s1	x	x	53	x	x	x
CCc1ccc2[nH]c(=O)c(C(c3nnnn3CCOC)N3CCN(c4ccc(F)cc4)CC3)cc2c1 (centres undefined)	n	n	n	78	n	n
CCOC(=O)c1ccc(N2C(=O)c3n[nH]c(C)c3C2c2ccc(OC)c(OC)c2)cc1 (centres undefined)	n	n	n	n	n	n
Cc1cccc(-c2cc3nc4c(c(N5CCC6(CC5)OCCO6)n3n2)CCCC4)c1	x	n	x	n	n	n
CCCCOc1ccc(OC(=O)c2cncc(Br)c2)cc1	n	x	x	x	x	x
O=c1c2ccccc2n(Cc2cccc(F)c2)c(=O)n1C1CCCC1	n	n	n	77	n	n
CCN(CC)S(=O)(=O)c1ccc(C(=O)Nc2nc3c(cc4c5c(cccc53)CC4)s2)cc1	n	x	x	x	x	x
Cc1cc(C)c(O)c(-c2cc(C(=O)Nc3ccc(S(=O)(=O)N4CCOCC4)cc3)[nH]n2)c1	n	n	n	91	n	n
CC(C)CCOC(=O)c1ccc(NC(=O)c2ccc([N+](=O)[O-])cc2)cc1	n	x	x	x	x	x
O=C(NCc1nc2ccccc2[nH]1)c1ccco1	n	n	n	x	n	25
Cc1ccc(NC(=O)c2ccccc2O)cc1	n	n	n	92	n	n
CCOC(=O)N1CCN(S(=O)(=O)c2ccc(OCC)c3ccccc23)CC1	n	n	n	65	n	n
Cn1c2ccc(F)cc2c2ncn(Cc3ccco3)c(=O)c21	x	x	n	x	x	x
c1ccc2c(c1)cc(-c1nc3ccccc3[nH]1)c1nc3ccccc3n12	n	x	x	x	x	x
COc1ccc(NC(=O)c2ccc(Cl)c(S(=O)(=O)N3CCc4ccccc4C3)c2)cn1	n	n	n	62	n	n
CCOc1ccccc1C(=O)NC(C(=O)OCC(=O)Nc1nnc(-c2ccccc2)o1)C(C)C (centres undefined)	n	n	n	87	n	n
CN(Cc1ccccc1)c1ncnc2c1cnn2-c1ccccc1	n	n	n	92	n	n
CCOC(=O)C1CCN(Cc2cn[nH]c2-c2ccc(C)cc2)CC1	n	n	n	92	n	n
SMILES	BAP1 block	AP complement	Ecoli WT expand	tolC growth inh	MMP13 inh	Ec RNAP inh
CCOC(=O)C1C(=O)CC(C)(O)C(C(=O)OCC)C1c1cccc([N+](=O)[O-])c1 (centres undefined)	n	x	x	x	x	x
CC(C)(C)n1nc2c(c1NC(=O)c1ccccc1[N+](=O)[O-])CSC2	n	x	x	x	x	x
CC1CCCN(S(=O)(=O)c2ccc(NC(=O)c3cccc(-n4cnnn4)c3)cc2)C1 (centres undefined)	n	n	n	73	n	n
COc1ccc(OCC(O)Cn2c(=N)n(Cc3ccccc3)c3ccccc32)cc1 (centres undefined)	n	n	n	66	n	n
CCCc1[nH]nc2c1C(c1ccc(OC)c(CSC3=NCCS3)c1)C(C#N)=C(N)O2 (centres undefined)	n	n	n	87	n	n
COc1ccc2oc(=Nc3ccccc3OC)c(C(=O)NC(C)=O)cc2c1	n	x	x	x	x	x
CC(=O)c1ccc(N2CCN(C(=O)c3cc([N+](=O)[O-])ccc3F)CC2)c(F)c1	n	x	x	x	x	x
COc1ccc(C(=O)C(CN2CCOCC2)c2ccccc2)cc1F (centres undefined)	n	n	n	78	n	n
O=C(c1ccc(COc2ccc(Cl)cc2)o1)N1CCN(Cc2ccc3c(c2)OCO3)CC1	n	n	n	96	n	n
CN(C)c1nc(SCCOC(=O)Nc2ccccc2)nc(N(C)C)n1	n	n	n	86	n	n
O=C1OC(c2ccc(O)cc2)(c2ccc(O)cc2)c2ccccc21	n	n	x	72	n	n
O=C(COc1cccc(C(F)(F)F)c1)Nc1ccc(S(=O)(=O)N2CCCC2)cc1	n	n	n	64	n	x
Cc1ccc(-c2nnc(SCC(=O)N3CC(C)CC(C)C3)o2)cc1C (centres undefined)	n	n	n	97	n	n
CCOC(=O)c1c(NS(=O)(=O)c2cccc(OC)c2)sc2c1CCC2	n	n	n	79	n	n
COc1ccc(N2CCN(CC(=O)Nc3nc4c(s3)CC(C)CC4)CC2)cc1 (centres undefined)	n	n	n	100	n	n
Cc1cc(NC(=O)COC(=O)[C@H](C)NC(=O)c2ccccc2)no1	x	x	n	x	x	x
Cc1cc(C)cc(NC2=C(Cl)C(=O)N(c3ccc(Cl)cc3)C2=O)c1	n	x	x	x	x	x
Cc1cc(NS(=O)(=O)c2ccccc2)c(C)c(Cl)c1O	n	n	n	n	n	21
CN(C)c1ccc(C2SCCN2C(=O)c2cc3ccccc3oc2=O)cc1 (centres undefined)	n	x	x	x	x	x
COc1ccc(C2CC(c3ccc(Cl)cc3)Nc3nc(NC(=O)c4ccco4)nn32)cc1 (centres undefined)	n	n	x	n	n	n
CCOc1cccc2cc(C(N)=O)c(=Nc3sc4c(c3C(N)=O)CCCC4)oc12	n	x	x	x	x	x
O=C1OC(Oc2ccccc2)(c2ccccc2)c2ccccc21 (centres undefined)	x	x	n	x	x	x
COc1ccccc1N1CCN(C(=O)c2cc(-c3cccc(Cl)c3)on2)CC1	n	n	n	69	n	n
Cc1ccccc1OCC(=O)Nc1ccc(OC(C)C)cc1	n	x	x	x	x	x
Cc1cc2c(cc(C(=O)OCC(=O)NCc3cccs3)n2C(C)C)o1	n	n	n	75	n	n
